A selection: hits, their analogues and other compounds. The true share with any hit is near 3.1%.
SENP8 block-1: SENP8 protease inhibitors, primary screen, biochemical, luminescence; inhibition, % at 10 µM; Sentrin-specific protease 8 (Homo sapiens), Q96LD8; AID 2540, 2010; 330,000 tested, 1.2% active; purified SENP8, Z-RLRGG-aminoluciferin cleavage; in the data active = inhibition above about 50%
UBC13 inh: UBC13 polyubiquitin chain formation inhibitors, primary screen, biochemical, TR-FRET, uHTS. AID 485273, 2010. Ubiquitin-conjugating enzyme E2 N (Homo sapiens), P61088. 330,000 tested, 0.47% active. inhibition, % at 20 µM; in the data active = inhibition above about 45%, passing the limit was not always enough
Target sequence (P61088 whole entry, looked up): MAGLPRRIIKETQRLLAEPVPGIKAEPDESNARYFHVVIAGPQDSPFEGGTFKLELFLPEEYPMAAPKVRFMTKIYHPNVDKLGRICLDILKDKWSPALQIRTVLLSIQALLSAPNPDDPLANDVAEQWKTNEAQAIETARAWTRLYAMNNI
SENP7 block: SENP7 protease inhibitors, primary screen, biochemical, luminescence, uHTS. 330,000 tested, 1.5% active. recombinant SENP7, Z-RLRGG-aminoluciferin luminescence, 40 min. inhibition, % at 5 µM;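 active = inhibition above about 50% at the single test dose, limit read from the data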
SENP8 block-2: human SENP8 protease inhibitors, primary screen, biochemical, fluorescence, Nedd8 protein substrate, uHTS | Sentrin-specific protease 8 (Homo sapiens), Q96LD8 | recombinant SENP8 | 360,000 tested, 0.64% active | AID 602440, 2012 | inhibition, % at 20 µM; in the data active = inhibition mostly above about 40%, no sharp cut-off; inactive = mostly below about 27%
SENP6 block: SENP6 protease inhibitors, primary screen, biochemical, luminescence, uHTS; inhibition, % at 10 µM; Sentrin-specific protease 6 (Homo sapiens), Q9GZR1; AID 2599, 2010; 330,000 tested, 1.8% active; Recombinant SENP6 catalytic domain, aminoluciferin luminescence;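 active = inhibition above about 50% at the single tested dose, limit read from the data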
Target sequence (Q9GZR1 628-1112 limits assumed): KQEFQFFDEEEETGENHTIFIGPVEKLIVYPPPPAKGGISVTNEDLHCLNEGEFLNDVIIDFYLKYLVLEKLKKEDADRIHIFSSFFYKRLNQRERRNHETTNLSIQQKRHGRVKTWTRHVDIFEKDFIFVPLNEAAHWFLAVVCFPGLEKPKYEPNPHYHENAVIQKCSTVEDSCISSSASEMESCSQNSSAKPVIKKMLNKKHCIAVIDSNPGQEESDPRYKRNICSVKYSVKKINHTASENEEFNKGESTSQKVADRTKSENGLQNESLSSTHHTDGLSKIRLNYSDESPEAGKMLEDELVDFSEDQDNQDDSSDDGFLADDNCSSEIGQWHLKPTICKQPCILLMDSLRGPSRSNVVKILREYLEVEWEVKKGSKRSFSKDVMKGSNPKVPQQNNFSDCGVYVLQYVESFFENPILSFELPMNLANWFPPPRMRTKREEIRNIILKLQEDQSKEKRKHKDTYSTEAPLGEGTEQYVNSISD
Apaf-1 inh: inhibitors of human Apaf-1 apoptosome, primary screen, biochemical, DEVD-Rh110 fluorescence, uHTS | Apoptotic protease-activating factor 1 (Homo sapiens), O14727 | reconstituted apoptosome caspase-3 activity | inhibition, % at 20 µM | 330,000 tested, 0.71% active; active = inhibition of at least 40% at 20 µM
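System: reconstituted apoptosome with Apaf-1, cytochrome c, caspase-9, procaspase-3, dATP; Signal: Rh110 fluorescence intensity; Schedule: 30 min compound preincubation, 50 min activation, room temperature; Reagent: cytochrome c trigger plus (Z-DEVD)2-Rh110 caspase-3 substrate.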
Apaf-1 inh conf2: Apaf-1 inhibitors, single-dose retest, confirmation, biochemical, fluorescence, DEVD-Rh110, 20 µM. inhibition, % at 20 µM. reconstituted apoptosome, caspase-3 DEVD-Rh110 fluorescence. 1,800 tested, 25% active. shares compounds with Apaf-1 inh;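 active = mean inhibition of at least 40% at 20 µM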
Rh110 quench: Rh110 fluorescence interference by putative Apaf-1 inhibitors, confirmation, artefact control for Apaf-1 inhibitor project, biochemical, 20 µM | shares compounds with Apaf-1 inh | quenched caspase reaction | activation (fluorescence interference), % at 20 µM | 1,800 tested, under 10 active;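 active = signal rise of 40% or more at 20 µM, treated as a fluorescence artifact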
Fluor interf inh: fluorescence interference of Apaf-1 inhibitor hits, dose response, artefact control for Apaf-1 inhibitor project | shares compounds with Apaf-1 inh | fluorescence interference counterscreen, Apaf-1 assay format | IC50, µM | 460 tested, under 10 active | AID 588538, 2011; call rule not given here
SENP8 inh conf: human SENP8 protease inhibitors, confirmation, biochemical, Nedd8 protein substrate, single concentration | shares compounds with SENP8 block-2 | purified SENP8, Nedd8-AMC/pro-Nedd8 cleavage fluorescence, 30 min | inhibition, % at 25 µM | 1,400 tested, 15% active; in the data active = inhibition mostly above about 39%, no sharp cut-off; inactive = mostly below about 34%
Numbers stand for hits; 0 = inactive; - = no result shown.

SMILES	SENP8 block-1	UBC13 inh	SENP7 block	SENP8 block-2	SENP6 block	Apaf-1 inh	SENP8 inh conf	others
CCOc1cc(/C=N/O)ccc1OS(=O)(=O)c1ccc(C)cc1	0	0	0	0	0	0	-
COc1ccc(C(=O)NNC(=O)CN2CCC(n3nnc4cc(F)ccc43)CC2)cc1	0	0	0	0	0	0	-
COc1cc(N(C(C)=O)c2ccc(O)cc2)c2ncccc2c1	-	-	-	0	-	-	-
NC(Cc1ccccc1)c1csc(Nc2nccc(C(F)(F)F)n2)n1 (stereo not drawn)	-	-	-	0	-	-	-
COc1ccc(CNC(=O)Nc2nnc([C@@H]3C[C@H](O)[C@@H](CO)O3)s2)cc1	-	-	-	0	-	-	-
COc1ccc(CNc2ccc3cn[nH]c3c2)c(OC)c1OC	0	0	0	0	0	46	-	Apaf-1 inh conf2=0;Rh110 quench=0
COc1cc(N(C(C)=O)c2ccc(O)c(C(=O)O)c2)c2ncccc2c1	-	-	-	44.0	-	-	61.2
CCOc1ccccc1NC1=C(Cl)C(=O)N(Cc2ccccc2)C1=O	0	0	0	41.4	0	0	0
C[C@@H]1CN([C@@H](C)CO)C(=O)c2cc(NC(=O)Nc3ccccc3)ccc2O[C@@H](C)CCCCO[C@H]1CN(C)C(=O)Nc1ccc(C(F)(F)F)cc1	-	-	-	0	-	-	-
CCC(CC)=NNc1ccc(S(N)(=O)=O)cc1[N+](=O)[O-]	0	0	0	47.0	0	0	0
CC1=NN(Cc2ccccc2)C(=O)C1	0	0	0	43	0	65	0	Apaf-1 inh conf2=0;Rh110 quench=0
Cc1nc(NCc2ccccc2)sc1C(=O)Nc1ccccc1	0	0	0	0	0	0	-
CC(C)[C@H](NC(=O)N1CC(=O)Nc2ccccc21)C(=O)N[C@H](Cc1c[nH]c2ccccc12)C(=O)O	0	0	0	44	0	0	0
FC(F)(F)c1ccccc1Cc1c(-c2cccc(Cl)c2)nc2c3ccccc3ccn12	-	-	-	0	-	-	-
O=C(Cn1nnc(-c2ccccc2)c1COc1ccc2ccccc2c1)NCC1CC1	-	-	-	0	-	-	-
COCCCNC(=O)c1c(N)n(-c2ccc(S(N)(=O)=O)cc2)c2nc3ccccc3nc12	0	0	0	0	0	0	-
CCCc1cc(=O)[nH]c(SCC(=O)Nc2ncc(S(=O)(=O)c3ccc([N+](=O)[O-])cc3)s2)n1	0	0	0	47.4	0	0	0
CCCCCc1ccc(OCCC[n+]2ccccc2)c(CCCCC)c1	0	0	0	0	0	65.5	-	Apaf-1 inh conf2=40.1;Rh110 quench=0;Fluor interf inh=0
OC(c1cccnc1)c1nc(/C=C/c2ccc(C(F)(F)F)cc2)cs1 (stereo not drawn)	-	-	-	0	-	-	-
CC1CCCC/C1=N/Nc1ccc([N+](=O)[O-])cc1[N+](=O)[O-] (stereo not drawn)	0	0	0	47.1	0	0	0
NS(=O)(=O)c1ccc(N/N=C/c2ccc[nH]2)c([N+](=O)[O-])c1	0	0	0	35.2	0	0	0
Cc1cc([N+](=O)[O-])ccc1NCc1cccc2ccccc12	0	0	0	0	0	0	-
COc1cc(OC)c([N+](=O)[O-])cc1/C=N/NC(=O)c1ccncc1	0	0	0	43.4	0	0	97.0
Cc1[nH][nH]c(=O)c1C(c1cc(Br)ccc1O)c1c(C)[nH][nH]c1=O	0	0	0	41.8	0	0	0
CCCc1[nH]nc2c1C(c1ccc(OC)c(CSC3=NCCS3)c1)C(C#N)=C(N)O2 (stereo not drawn)	0	0	0	0	0	41	-	Apaf-1 inh conf2=43;Rh110 quench=0;Fluor interf inh=0
SMILES	SENP8 block-1	UBC13 inh	SENP7 block	SENP8 block-2	SENP6 block	Apaf-1 inh	SENP8 inh conf	others
COc1cccc(N=Nc2c(=O)[nH]n3c(=O)cc(C)[nH]c23)c1	0	0	0	47.5	0	0	0
CCCCCCc1nc2nc(Cl)c(Cl)nc2[nH]1	-	-	-	0	-	-	-
CCN(CC)S(=O)(=O)c1cccc(NC(=O)C2SC(=Nc3ccc(C)cc3C)C(C(=O)NCC3CCCO3)=C2N)c1 (stereo not drawn)	0	0	0	0	0	45	-	Apaf-1 inh conf2=0;Rh110 quench=0
O=C(O)/C=C\C(=O)Nc1ccc(N2CCN(c3ccc(F)cc3)CC2)cc1	0	0	0	38	0	0	0
O=C(Nc1ccc2c(c1)OCCO2)c1ccc(Cl)c([N+](=O)[O-])c1	0	0	0	0	0	0	-
CC1(C)C=C2C(=NN(c3ccccc3)C(N)=C2C#N)CO1	0	0	0	54	0	47	97	Apaf-1 inh conf2=98;Rh110 quench=0;Fluor interf inh=0
CCN(CC(=O)Nc1cc(S(=O)(=O)N2CCOCC2)ccc1Cl)Cc1ccccc1	0	0	0	0	0	42.0	-	Apaf-1 inh conf2=0;Rh110 quench=0
Cc1ccc(Nc2nc(N)c([N+](=O)[O-])c(N3CCC(C)CC3)n2)cc1C	0	0	0	0	0	0	-
OC(c1ccc(F)cc1)c1nc(-c2ccc(F)c(Cl)c2)cs1 (stereo not drawn)	-	-	-	0	-	-	-
CCc1nc2ccc(C(=O)Nc3ccc4c(c3)OCC(=O)N4)cn2c1N(CC)Cc1cccc(Br)c1	-	-	-	0	-	-	-
CC(C)(C)c1ccc(S(=O)(=O)NC(=O)C2(C)CCN2C(=O)Cc2cccs2)cc1 (stereo not drawn)	-	-	-	0	-	-	-
OC(c1ccccc1)(c1nc(-c2cccc3cccnc23)cs1)C(F)(F)F (stereo not drawn)	-	-	-	0	-	-	-
CC(C)[C@H](NC(=O)N1c2ccccc2NC(=O)[C@@H]1C(C)C)C(=O)N[C@@H](Cc1ccccc1)C(=O)O	0	0	0	54	0	0	0
Nc1nnc(-c2ccc([N+](=O)[O-])o2)s1	-	-	-	37	-	-	0
CCCCCc1ccc(-c2cn(Cc3ccc(C(=O)c4ccccc4)cc3)nn2)cc1	0	0	0	0	0	0	-
CCC(=O)Nc1ccc2c(c1)nc(CCN1CCC(C)CC1)n2C	0	0	0	0	0	0	-
O=C(c1ccc([N+](=O)[O-])o1)N(Cc1nnc(-c2ccccc2Cl)o1)C1CC1	0	0	0	0	0	51.0	-	Apaf-1 inh conf2=41.3;Rh110 quench=0;Fluor interf inh=0
CCOC(=O)[C@]12CCCC=C1N(Cc1ccc(Cl)cc1Cl)C(=O)[C@H](CC(=O)NCCc1ccccc1OC)C2	-	-	-	0	-	-	-
CCC(=O)NC(Nc1sc2c(c1C(=O)OC)CCCC2)(C(F)(F)F)C(F)(F)F	0	0	0	43	0	0	0
COc1ccc2oc(-c3ccccc3)cc(=O)c2c1	-	-	-	0	-	-	-
CC1CCN(CCc2nc3cc(NC(=O)COc4ccccc4)ccc3n2C)CC1	0	0	0	0	0	52	-	Apaf-1 inh conf2=0;Rh110 quench=0
Cc1cccc(-c2cc(NCCc3cccnc3)n3nccc3n2)c1	-	-	-	0	-	-	-

Assay outcomes from PubChem.
